According to ChEMBL document CHEMBL1135543, “Alpha(1)-adrenoceptor antagonists. 4. Pharmacophore-based design, synthesis, and biological evaluation of new imidazo-, benzimidazo-, and indoloarylpiperazine derivatives” (J Med Chem, 2002):

Assays:
[1] = biological target: T1, 5-hydroxytryptamine receptor 1A (Rattus norvegicus, UniProt P19327); test: Binding affinity against 5-hydroxytryptamine 1A receptor by displacing [3H]8-OH-DPAT radioligand in rat cortex membrane; assay type: cell membranes
T1 sequence (P19327 whole entry): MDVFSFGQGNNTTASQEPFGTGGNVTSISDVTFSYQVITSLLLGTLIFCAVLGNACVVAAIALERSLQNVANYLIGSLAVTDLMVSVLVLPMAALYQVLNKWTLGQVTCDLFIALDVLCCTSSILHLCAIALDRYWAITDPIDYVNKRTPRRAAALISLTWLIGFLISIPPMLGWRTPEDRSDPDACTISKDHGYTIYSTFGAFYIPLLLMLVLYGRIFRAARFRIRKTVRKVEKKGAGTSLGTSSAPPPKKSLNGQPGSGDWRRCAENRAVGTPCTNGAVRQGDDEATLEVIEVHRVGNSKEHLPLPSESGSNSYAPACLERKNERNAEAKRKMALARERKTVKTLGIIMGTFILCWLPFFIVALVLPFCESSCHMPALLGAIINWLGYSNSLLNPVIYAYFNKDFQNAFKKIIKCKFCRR
Outline: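 Rat cortex membranes, pre-incubated 10 min at 37 °C to remove endogenous 5-HT, stored at –80 °C, then resuspended in 50 mM Tris-HCl pH 7.4 (0.2–0.3 mg protein). GF/C filtration, scintillation counting.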

[2] = biological target: T2, Adrenergic receptor alpha-1 (Rattus norvegicus, UniProt P15823+P23944+P43140); test: Binding affinity against Alpha-1 adrenergic receptor by displacing [3H]-prazosin radioligand in rat cortex membrane; assay type: cell membranes, Brain
T2 sequence (P15823 whole entry): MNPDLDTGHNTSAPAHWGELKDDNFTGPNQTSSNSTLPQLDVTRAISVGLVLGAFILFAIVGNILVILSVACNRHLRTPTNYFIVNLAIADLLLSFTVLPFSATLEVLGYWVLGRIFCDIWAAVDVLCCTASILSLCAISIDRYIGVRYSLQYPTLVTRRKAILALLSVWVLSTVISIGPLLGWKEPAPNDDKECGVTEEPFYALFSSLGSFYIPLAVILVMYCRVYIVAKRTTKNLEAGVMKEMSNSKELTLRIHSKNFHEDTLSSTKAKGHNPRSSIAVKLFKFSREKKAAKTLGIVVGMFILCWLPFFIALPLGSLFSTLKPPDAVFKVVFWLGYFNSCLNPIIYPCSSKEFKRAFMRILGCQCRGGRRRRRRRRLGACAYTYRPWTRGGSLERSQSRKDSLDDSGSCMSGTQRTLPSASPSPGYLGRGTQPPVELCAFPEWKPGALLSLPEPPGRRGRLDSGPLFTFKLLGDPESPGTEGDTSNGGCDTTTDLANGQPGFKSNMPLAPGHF
T2 sequence (P23944 whole entry): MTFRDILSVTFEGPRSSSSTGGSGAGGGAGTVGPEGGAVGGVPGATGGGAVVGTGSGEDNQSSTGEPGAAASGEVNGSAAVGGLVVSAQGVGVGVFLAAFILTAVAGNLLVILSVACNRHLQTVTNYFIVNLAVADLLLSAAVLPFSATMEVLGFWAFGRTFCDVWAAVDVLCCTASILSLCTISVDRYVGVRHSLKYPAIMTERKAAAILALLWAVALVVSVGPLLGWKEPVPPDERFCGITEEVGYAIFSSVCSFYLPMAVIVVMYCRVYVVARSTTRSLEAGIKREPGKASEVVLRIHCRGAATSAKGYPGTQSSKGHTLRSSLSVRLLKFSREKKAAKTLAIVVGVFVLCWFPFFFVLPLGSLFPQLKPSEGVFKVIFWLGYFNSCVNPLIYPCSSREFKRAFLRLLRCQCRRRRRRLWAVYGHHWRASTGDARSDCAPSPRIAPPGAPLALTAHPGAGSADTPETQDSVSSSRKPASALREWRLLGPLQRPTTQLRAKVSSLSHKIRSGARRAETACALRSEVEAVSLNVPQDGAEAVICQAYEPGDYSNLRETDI
T2 sequence (P43140 whole entry): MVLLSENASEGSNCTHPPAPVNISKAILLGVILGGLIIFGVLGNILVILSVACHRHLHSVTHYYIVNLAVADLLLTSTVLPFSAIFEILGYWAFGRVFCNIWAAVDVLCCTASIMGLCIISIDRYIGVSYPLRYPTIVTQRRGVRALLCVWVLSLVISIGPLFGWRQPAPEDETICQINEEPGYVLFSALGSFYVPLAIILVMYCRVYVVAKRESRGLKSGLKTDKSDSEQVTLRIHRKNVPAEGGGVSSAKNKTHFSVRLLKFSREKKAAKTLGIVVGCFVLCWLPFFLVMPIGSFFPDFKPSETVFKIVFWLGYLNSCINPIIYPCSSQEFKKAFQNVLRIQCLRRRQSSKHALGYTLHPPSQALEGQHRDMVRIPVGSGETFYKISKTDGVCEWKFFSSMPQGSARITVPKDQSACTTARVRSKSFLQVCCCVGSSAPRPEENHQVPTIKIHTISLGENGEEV
Outline: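 Rat cerebral cortex membranes washed in 50 mM Tris-HCl pH 7.7 with 5 mM EDTA, stored at –80 °C, then assayed in 50 mM Tris-HCl pH 7.7 (0.2–0.3 mg protein). Incubation 60 min at 25 °C with 0.1 nM [3H]prazosin; nonspecific binding defined with 1 μM prazosin. Seven displacer concentrations in triplicate, GF/C filtration. IC50 by log-probit, Ki by Cheng–Prusoff (Kd 0.24 nM).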

[3] = biological target: T3, Adrenergic receptor alpha-2 (Rattus norvegicus, UniProt P22086+P19328+P22909); test: Binding affinity against Alpha-2 adrenergic receptor by displacing [3H]rauwolscine radioligand in rat cortex membrane; assay type: cell membranes, Brain
T3 sequence (P22086 whole entry): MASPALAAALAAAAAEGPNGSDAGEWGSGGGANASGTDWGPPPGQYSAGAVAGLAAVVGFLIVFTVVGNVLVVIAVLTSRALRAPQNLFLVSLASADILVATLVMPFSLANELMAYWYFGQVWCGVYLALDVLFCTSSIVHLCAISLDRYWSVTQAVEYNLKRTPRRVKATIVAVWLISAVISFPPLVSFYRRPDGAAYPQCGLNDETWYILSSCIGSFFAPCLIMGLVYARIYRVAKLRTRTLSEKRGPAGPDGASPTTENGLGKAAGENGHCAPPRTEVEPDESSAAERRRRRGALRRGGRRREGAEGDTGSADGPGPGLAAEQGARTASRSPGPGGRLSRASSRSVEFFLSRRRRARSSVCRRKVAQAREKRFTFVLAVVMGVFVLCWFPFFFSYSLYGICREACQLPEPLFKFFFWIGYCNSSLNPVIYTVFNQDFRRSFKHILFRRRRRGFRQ
T3 sequence (P19328 whole entry): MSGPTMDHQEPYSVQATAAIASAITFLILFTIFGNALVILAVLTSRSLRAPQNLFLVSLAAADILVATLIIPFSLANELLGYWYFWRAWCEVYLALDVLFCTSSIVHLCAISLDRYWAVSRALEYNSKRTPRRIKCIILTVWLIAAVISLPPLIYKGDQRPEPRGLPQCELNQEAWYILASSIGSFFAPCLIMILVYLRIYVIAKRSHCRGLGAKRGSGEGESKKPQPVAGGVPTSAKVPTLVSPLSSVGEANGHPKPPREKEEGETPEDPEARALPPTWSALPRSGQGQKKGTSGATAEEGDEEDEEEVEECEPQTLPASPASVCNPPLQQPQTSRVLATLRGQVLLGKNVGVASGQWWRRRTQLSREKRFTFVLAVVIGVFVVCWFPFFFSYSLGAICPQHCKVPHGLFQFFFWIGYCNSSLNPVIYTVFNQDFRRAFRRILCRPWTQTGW
T3 sequence (P22909 whole entry): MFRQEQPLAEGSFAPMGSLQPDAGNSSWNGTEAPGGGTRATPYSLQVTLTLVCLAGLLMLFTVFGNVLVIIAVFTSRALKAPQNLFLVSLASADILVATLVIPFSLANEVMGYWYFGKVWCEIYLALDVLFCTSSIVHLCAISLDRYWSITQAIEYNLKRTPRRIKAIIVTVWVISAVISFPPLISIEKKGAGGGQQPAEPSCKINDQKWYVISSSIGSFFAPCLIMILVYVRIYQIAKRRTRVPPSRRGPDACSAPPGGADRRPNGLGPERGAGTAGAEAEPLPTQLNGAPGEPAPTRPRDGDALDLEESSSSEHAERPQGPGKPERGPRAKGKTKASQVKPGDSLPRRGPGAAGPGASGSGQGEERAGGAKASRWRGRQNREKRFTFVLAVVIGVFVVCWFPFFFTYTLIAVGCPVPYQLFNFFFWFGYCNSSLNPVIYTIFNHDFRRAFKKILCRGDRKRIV

[4] = biological target: T2, Adrenergic receptor alpha-1; test: Intrinsic activity for displacement of [3H]prazosin from Alpha-1 adrenergic receptor of rat cerebral cortex membrane in the presence of 1 nM GTP; assay type: tissue-based
Outline: (§1)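 [3H]prazosin competition on rat cerebral cortex membranes, run with and without GTP (1 nM in table footnote, 1 mM in text). The GTP shift is the ratio of the affinity constant with GTP to that without. Values are means ± SEM of three experiments.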

[5] = biological target: T2, Adrenergic receptor alpha-1; test: Intrinsic activity for displacement of [3H]prazosin from Alpha-1 adrenergic receptor of rat cerebral cortex membrane in the absence of 1 nM GTP; assay type: tissue-based; outline: as §1
[6] = biological target: T2, Adrenergic receptor alpha-1; test: Binding affinity against Alpha-1 adrenergic receptor by displacing [3H]prazosin radioligand in rat cortex membrane.; assay type: cell membranes, Brain

SMILES	Ki [1] [nM]	Ki [2] [nM]	Ki [3] [nM]	Ki [4] [nM]	Ki [5] [nM]	Ki [6] [nM]
O=c1ccc(-n2cnc3ccccc32)nn1CCN1CCN(c2ccccc2Cl)CC1	1010	70.4	265	–	–	–
COc1ccccc1N1CCN(CCCCCCn2nc(-n3cnc4ccccc43)ccc2=O)CC1	106	6.4	113	–	–	–
O=c1ccc(-n2cnc3ccccc32)nn1CCCCCCN1CCN(c2ccccc2Cl)CC1	617	15.1	31.5	–	–	–
COc1ccccc1N1CCN(CCCCCn2nc(-n3ccnc3)ccc2=O)CC1	223	37.5	427	–	–	–
COc1ccccc1N1CCN(CCCCn2nc(-n3cnc4ccccc43)ccc2=O)CC1	315	–	–	0.97	1.2	–
COc1ccccc1N1CCN(CCn2nc(-n3ccnc3)ccc2=O)CC1	–	237	1492	–	–	–
O=c1ccc(-n2ccnc2)nn1CCCCCN1CCN(c2ccccc2Cl)CC1	323	23.3	134	–	–	–
COc1ccccc1N1CCN(CCn2nc(-n3cnc4ccccc43)ccc2=O)CC1	541	33	350	–	–	–
O=c1ccc(-n2ccnc2)nn1CCCCCCN1CCN(c2ccccc2Cl)CC1	–	29.7	138	–	–	–
O=c1ccc(-n2ccnc2)nn1CCCN1CCN(c2ccccc2Cl)CC1	617	–	–	–	–	–
COc1ccccc1N1CCN(CCCCCCn2nc(-n3ccnc3)ccc2=O)CC1	–	52.5	131	–	–	–
COc1ccccc1N1CCN(CCCn2nc(-n3cnc4ccccc43)ccc2=O)CC1	382	–	–	–	–	–
COc1ccccc1N1CCN(CCCCCCCn2nc(-n3cnc4ccccc43)ccc2=O)CC1	–	1.7	89.8	–	–	–
COc1ccccc1N1CCN(CCCCCCCn2nc(-n3ccnc3)ccc2=O)CC1	98.7	–	76.5	–	–	6
O=c1ccc(-n2cnc3ccccc32)nn1CCCN1CCN(c2ccccc2Cl)CC1	461	–	–	–	–	–
COc1ccccc1N1CCN(CCn2nc(-n3ccc4ccccc43)ccc2=O)CC1	310	22.7	1098	–	–	–
COc1ccccc1N1CCN(CCCCCCn2nc(-n3ccc4ccccc43)ccc2=O)CC1	514	2.8	104	–	–	–
O=c1ccc(-n2cnc3ccccc32)nn1CCCCN1CCN(c2ccccc2Cl)CC1	181	1.3	5.8	–	–	–
COc1ccccc1N1CCN(CCCCCn2nc(-n3ccc4ccccc43)ccc2=O)CC1	141	6.8	95.6	–	–	–
O=c1ccc(-n2cnc3ccccc32)nn1CCCCCN1CCN(c2ccccc2Cl)CC1	351	4.5	127	–	–	–
COc1ccccc1N1CCN(CCCn2nc(-n3ccc4ccccc43)ccc2=O)CC1	103	3.2	170	–	–	–
COc1ccccc1N1CCN(CCCCCCCn2nc(-n3ccc4ccccc43)ccc2=O)CC1	181	–	306	–	–	1.1
O=c1ccc(-n2ccnc2)nn1CCN1CCN(c2ccccc2Cl)CC1	–	472	2072	–	–	–
O=c1ccc(-n2ccnc2)nn1CCCCN1CCN(c2ccccc2Cl)CC1	–	24.6	65.2	–	–	–
COc1ccccc1N1CCN(CCCCCn2nc(-n3cnc4ccccc43)ccc2=O)CC1	127	3.1	30.5	–	–	–
COc1ccccc1N1CCN(CCCn2nc(-n3ccnc3)ccc2=O)CC1	463	–	–	–	–	–
O=c1ccc(-n2cnc3ccccc32)nn1CCCCCCCN1CCN(c2ccccc2Cl)CC1	182	1	10.3	–	–	–
